Test results from ChEMBL document CHEMBL1149569, “Aminopyrrolidineamide inhibitors of site-1 protease” (Bioorg Med Chem Lett, 2007).
Calls of active or inactive are those of the source. The rule behind the calls is not given here.

Assays:
[1] = target: T1, Membrane-bound transcription factor site-1 protease (Homo sapiens, UniProt Q14703); experiment: Inhibition of human S1P expressed in CHOK1 cells; assay type: cell-based, CHO-K1
T1 sequence (Q14703 whole entry): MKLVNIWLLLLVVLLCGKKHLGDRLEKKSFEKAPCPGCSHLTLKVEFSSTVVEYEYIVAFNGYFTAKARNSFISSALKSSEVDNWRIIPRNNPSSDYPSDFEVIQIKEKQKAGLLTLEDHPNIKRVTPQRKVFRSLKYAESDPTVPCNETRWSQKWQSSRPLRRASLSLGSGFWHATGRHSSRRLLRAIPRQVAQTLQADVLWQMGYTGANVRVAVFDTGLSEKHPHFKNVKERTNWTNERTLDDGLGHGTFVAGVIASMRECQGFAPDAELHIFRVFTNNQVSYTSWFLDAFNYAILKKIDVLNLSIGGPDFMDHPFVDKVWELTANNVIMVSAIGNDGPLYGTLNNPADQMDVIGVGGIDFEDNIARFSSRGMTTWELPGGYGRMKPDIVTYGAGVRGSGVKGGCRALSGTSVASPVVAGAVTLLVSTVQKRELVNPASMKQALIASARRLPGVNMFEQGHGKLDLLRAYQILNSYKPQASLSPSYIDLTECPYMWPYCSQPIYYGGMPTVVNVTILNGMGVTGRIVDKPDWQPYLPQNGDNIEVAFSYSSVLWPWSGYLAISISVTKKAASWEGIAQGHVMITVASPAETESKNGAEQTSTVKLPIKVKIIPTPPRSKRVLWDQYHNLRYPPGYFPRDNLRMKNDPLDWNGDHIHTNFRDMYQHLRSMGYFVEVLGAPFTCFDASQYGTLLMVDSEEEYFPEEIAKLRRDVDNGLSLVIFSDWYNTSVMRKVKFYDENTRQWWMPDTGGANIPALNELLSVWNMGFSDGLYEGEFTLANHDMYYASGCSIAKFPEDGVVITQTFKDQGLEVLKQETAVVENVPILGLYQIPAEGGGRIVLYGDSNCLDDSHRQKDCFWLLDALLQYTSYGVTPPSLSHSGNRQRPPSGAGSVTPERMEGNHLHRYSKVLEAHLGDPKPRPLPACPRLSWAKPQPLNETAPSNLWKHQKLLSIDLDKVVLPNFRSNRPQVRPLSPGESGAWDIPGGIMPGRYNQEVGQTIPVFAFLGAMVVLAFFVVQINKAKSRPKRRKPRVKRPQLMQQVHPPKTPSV

Liver [2] = experiment: Reduction of HMG-CoA synthase expression in mouse liver; assay type: functional, tissue-based
Liver [3] = experiment: Inhibition of fatty acid synthesis in rat liver at 10 uM; assay type: functional
HepG2 [4] = experiment: Inhibition of nuclear translocation of SREBP in HepG2 cells at 10 uM; assay type: functional, cell-based; conditions: Homo sapiens
In short: (§1)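 Hep-G2 human liver cells in culture were treated at 10 µM. SREBP proteolytic processing and nuclear translocation were then assessed.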

HepG2 [5] = experiment: Inhibition of proteolytic processing of SREBP in HepG2 cells at 10 uM; assay type: functional, cell-based; conditions: Homo sapiens; in short: as §1
Hep-G2 (Homo sapiens) = experiment: Reduction of HMG-CoA synthase expression in human Hep-G2 cells
[6] = Oral bioavailability in rat; assay type: ADME, organism-based; conditions: in vivo
HepG2 [7] = experiment: Inhibition of LDL receptor gene expression in HepG2 cells; assay type: functional, cell-based; conditions: Homo sapiens
HepG2 [8] = experiment: Inhibition of cholesterol synthesis in HepG2 cells; assay type: functional, cell-based; conditions: Homo sapiens
[9] = target: Urokinase-type plasminogen activator (Homo sapiens, UniProt P00749); experiment: Inhibition of urokinase
[10] = Plasma clearance in rat; assay type: ADME, organism-based
Mus musculus [11] = experiment: Antilipogenic activity in CD1 mouse assessed as inhibition of cholesterol synthetic pathway at 30 mg/kg, ip every 6 hrs for 24 hrs; assay type: functional; parameters: scale not given: the % may be the effect or the level left; conditions: route intraperitoneal
In short: (§2)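 Male CD1 mice, n = 5 per group, given 10 or 30 mg/kg/dose intraperitoneally every 6 h for 24 h (acute 24 h efficacy). Hepatic HMG-CoA synthase, fatty acid synthase and LDL receptor gene expression were measured in liver tissue samples. Cholesterol and fatty acid synthetic pathway activity was measured in the animals.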

Liver [12] = experiment: Inhibition of cholesterol synthesis in rat liver; assay type: functional, tissue-based
Mus musculus [13] = experiment: Antilipogenic activity in CD1 mouse assessed as reduction of fatty acid synthase gene expression at 30 mg/kg, ip every 6 hrs for 24 hrs; assay type: functional; parameters: scale not given: the % may be the effect or the level left; conditions: route intraperitoneal; in short: as §2
Mus musculus [14] = experiment: Antilipogenic activity in CD1 mouse assessed as reduction of HMG-CoA synthase gene expression at 10 mg/kg, ip every 6 hrs for 24 hrs; assay type: functional; parameters: scale not given: the % may be the effect or the level left; conditions: route intraperitoneal; in short: as §2
Mus musculus [15] = experiment: Antilipogenic activity in CD1 mouse assessed as reduction of HMG-CoA synthase gene expression at 30 mg/kg, ip every 6 hrs for 24 hrs; assay type: functional; parameters: scale not given: the % may be the effect or the level left; conditions: route intraperitoneal; in short: as §2
Hepatocyte = experiment: Reduction of fatty acid synthase expression in mouse hepatocytes; assay type: functional, cell-based
Coagulation factor X = Coagulation factor X (Homo sapiens, UniProt P00742); experiment: Inhibition of factor 10a
Mus musculus [16] = experiment: Antilipogenic activity in CD1 mouse assessed as inhibition of cholesterol synthetic pathway at 10 mg/kg, ip every 6 hrs for 24 hrs; assay type: functional; parameters: scale not given: the % may be the effect or the level left; conditions: route intraperitoneal; in short: as §2
Liver [17] = experiment: Reduction of fatty acid synthase expression in mouse liver; assay type: functional, tissue-based
Mus musculus [18] = experiment: Antilipogenic activity in CD1 mouse assessed as inhibition of fatty acid synthetic pathway at 30 mg/kg, ip every 6 hrs for 24 hrs; assay type: functional; parameters: scale not given: the % may be the effect or the level left; conditions: route intraperitoneal; in short: as §2
Mus musculus [19] = experiment: Antilipogenic activity in CD1 mouse assessed as reduction of LDL receptor gene expression at 30 mg/kg, ip every 6 hrs for 24 hrs; assay type: functional; parameters: scale not given: the % may be the effect or the level left; conditions: route intraperitoneal; in short: as §2
HepG2 [20] = experiment: Inhibition of fatty acid synthesis in HepG2 cells at 10 uM; assay type: functional; conditions: Homo sapiens
[21] = target: Low-density lipoprotein receptor (Homo sapiens) (UniProt P01130); experiment: Inhibition of LDL receptor-mediated LDL internalization in HepG2 cells; assay type: cell-based
Mus musculus [22] = experiment: Antilipogenic activity in CD1 mouse assessed as inhibition of fatty acid synthetic pathway at 10 mg/kg, ip every 6 hrs for 24 hrs; assay type: functional; parameters: scale not given: the % may be the effect or the level left; conditions: route intraperitoneal; in short: as §2
Mus musculus [23] = experiment: Antilipogenic activity in CD1 mouse assessed as reduction of fatty acid synthase gene expression at 10 mg/kg, ip every 6 hrs for 24 hrs; assay type: functional; parameters: scale not given: the % may be the effect or the level left; conditions: route intraperitoneal; in short: as §2

Low-density lipoprotein receptor (Homo sapiens), sequence (P01130 whole entry): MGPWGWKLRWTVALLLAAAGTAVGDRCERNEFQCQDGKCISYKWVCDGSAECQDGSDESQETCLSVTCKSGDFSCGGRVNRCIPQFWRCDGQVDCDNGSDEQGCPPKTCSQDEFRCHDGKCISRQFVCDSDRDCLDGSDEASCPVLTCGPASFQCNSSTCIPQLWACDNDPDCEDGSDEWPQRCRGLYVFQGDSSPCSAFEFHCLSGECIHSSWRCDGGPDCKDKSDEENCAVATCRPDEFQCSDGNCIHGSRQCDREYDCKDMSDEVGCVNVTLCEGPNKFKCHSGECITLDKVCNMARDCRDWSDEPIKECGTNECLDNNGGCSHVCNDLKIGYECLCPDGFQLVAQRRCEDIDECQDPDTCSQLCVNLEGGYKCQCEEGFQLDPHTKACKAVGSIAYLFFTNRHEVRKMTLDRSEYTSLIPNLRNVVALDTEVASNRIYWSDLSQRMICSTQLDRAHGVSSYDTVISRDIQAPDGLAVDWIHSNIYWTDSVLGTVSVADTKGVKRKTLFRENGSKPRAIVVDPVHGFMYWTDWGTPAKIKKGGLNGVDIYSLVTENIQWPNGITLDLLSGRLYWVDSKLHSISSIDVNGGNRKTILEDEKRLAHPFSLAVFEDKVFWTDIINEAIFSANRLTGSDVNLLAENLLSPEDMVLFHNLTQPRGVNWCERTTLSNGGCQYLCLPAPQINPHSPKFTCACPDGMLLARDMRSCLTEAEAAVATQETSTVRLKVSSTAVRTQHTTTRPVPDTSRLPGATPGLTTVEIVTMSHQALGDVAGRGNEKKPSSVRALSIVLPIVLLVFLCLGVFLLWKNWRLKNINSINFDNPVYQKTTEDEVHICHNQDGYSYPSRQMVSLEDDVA
Coagulation factor X, sequence (P00742 41-179 limits assumed): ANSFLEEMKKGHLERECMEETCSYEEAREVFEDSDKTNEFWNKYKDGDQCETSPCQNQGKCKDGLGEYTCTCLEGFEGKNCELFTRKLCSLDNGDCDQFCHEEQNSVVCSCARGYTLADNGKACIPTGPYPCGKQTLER
Coagulation factor X, sequence (P00742 235-488 limits assumed): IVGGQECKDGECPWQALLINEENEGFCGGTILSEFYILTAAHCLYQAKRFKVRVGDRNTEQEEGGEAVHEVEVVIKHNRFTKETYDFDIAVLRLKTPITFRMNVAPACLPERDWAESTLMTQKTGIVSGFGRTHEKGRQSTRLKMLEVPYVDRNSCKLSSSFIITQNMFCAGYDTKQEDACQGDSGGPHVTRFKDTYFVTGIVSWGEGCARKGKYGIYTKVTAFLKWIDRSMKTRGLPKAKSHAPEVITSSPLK

Question: For `CC(C)Oc1ccc(C(=O)N(CCc2ccccc2Cl)C2CCN(C=O)C2)cc1` (centres undefined), which IC50 [1] is on record?
Answer: > 30 µM

Question: Which IC50 [1] does the source give for `COc1ccccc1CCN(C(=O)c1ccc(CN2CCCC(c3ccccc3C)C2)cc1)C1CCNC1` (centres undefined) here?
Answer: 0.037 µM

Question: For `COC[C@@H]1CCCN1Cc1ccc(C(=O)N(CCc2ccccc2OC)C2CCNC2)cc1` (some centres undefined), which IC50 [1] is on record?
Answer: 0.14 µM

Question: For `CCOc1ccccc1CCN(C(=O)c1ccc(CN(CC)CC)cc1)C1CCNC1` (centres undefined), which IC50 [1] is on record?
Answer: 16 µM

Question: Which IC50 [1] does the source give for `CCN(CC)Cc1ccc(C(=O)N(CCc2c(Cl)cccc2Cl)C2CCNC2)cc1` (centres undefined) here?
Answer: 0.43 µM

Question: For `CCN(CC)Cc1ccc(C(=O)N(CCc2ccccc2OC)[C@H]2CCNC2)cc1`, which IC50 [1] is on record?
Answer: 0.97 µM

Question: With `CCN(CC)Cc1ccc(C(=O)N(CCc2ccc(Cl)cc2)C2CCNC2)cc1` (centres undefined) as the compound, how does the IC50 [1] read?
Answer: 3.7 µM

Question: With `CC(C)Oc1ccc(C(=O)N(CCc2ccccc2Cl)C2CCCNC2)cc1` (centres undefined) as the compound, how does the IC50 [1] read?
Answer: > 30 µM

Question: Which IC50 [1] does the source give for `CC(C)Oc1ccc(C(=O)N(CCc2ccccc2Cl)C2CCSC2)cc1` (centres undefined) here?
Answer: > 30 µM

Question: Which EC50 (Liver [2]) does the source give for `CCN(CC)Cc1ccc(C(=O)N(CCc2ccccc2OC)[C@@H]2CCNC2)cc1` here?
Answer: 0.3 µM

Question: And the inhibition at 10 µM (Liver [3])?
Answer: 43%

Question: What about the Activity (HepG2 [4]) of the same compound?
Answer: Active

Question: And the Activity (HepG2 [5])?
Answer: Active

Question: What about the EC50 (Hep-G2 (Homo sapiens)) of the same compound?
Answer: 0.3 µM

Question: And the bioavailability [6]?
Answer: 5%

Question: What about the IC50 [1] of the same compound?
Answer: 0.17 µM

Question: And the Activity (HepG2 [7])?
Answer: Active

Question: And the EC50 (HepG2 [8])?
Answer: 0.6 µM

Question: And the IC50 [9]?
Answer: 50 µM

Question: What about the clearance [10] of the same compound?
Answer: 75 mL/min/kg

Question: What about the Activity (Mus musculus [11]) of the same compound?
Answer: 80%

Question: And the EC50 (Liver [12])?
Answer: 0.6 µM

Question: What about the Activity (Mus musculus [13]) of the same compound?
Answer: 75%

Question: And the Activity (Mus musculus [14])?
Answer: >80%

Question: And the Activity (Mus musculus [15])?
Answer: >80%

Question: And the EC50 (Hepatocyte)?
Answer: 2 µM

Question: And the IC50 (Coagulation factor X)?
Answer: 100 µM

Question: And the Activity (Mus musculus [16])?
Answer: 50%

Question: What about the EC50 (Liver [17]) of the same compound?
Answer: 2 µM

Question: What about the Activity (Mus musculus [18]) of the same compound?
Answer: 80%

Question: And the Activity (Mus musculus [19])?
Answer: 35%

Question: What about the inhibition at 10 µM (HepG2 [20]) of the same compound?
Answer: 43%

Question: What about the Activity [21] of the same compound?
Answer: Active

Question: What about the Activity (Mus musculus [22]) of the same compound?
Answer: 50%

Question: What about the Activity (Mus musculus [23]) of the same compound?
Answer: 50%

Question: Which IC50 [1] does the source give for `CCN(CC)Cc1ccc(C(=O)N(CCc2ccccc2C)C2CCNC2)cc1` (centres undefined) here?
Answer: 1.6 µM

Question: With `COc1ccccc1CCN(C(=O)c1ccc(CN2CC3CCCC2C3)cc1)C1CCNC1` (centres undefined) as the compound, how does the IC50 [1] read?
Answer: 0.029 µM

Question: With `CC(C)Oc1ccc(C(=O)N(CCc2ccccc2Cl)C2CNC2)cc1` as the compound, how does the IC50 [1] read?
Answer: > 30 µM

Question: With `O=C(c1ccc(OCc2ccccc2)cc1)N(CCc1ccccc1Cl)C1CCNC1` (centres undefined) as the compound, how does the IC50 [1] read?
Answer: 0.59 µM

Question: For `CC(C)Oc1ccc(C(=O)N(CCc2cccc(Cl)c2)C2CCNC2)cc1` (centres undefined), which IC50 [1] is on record?
Answer: 9.6 µM

Question: Which IC50 [1] does the source give for `O=C(c1ccc(OCc2ccccc2)cc1)N(CCc1cccc(Cl)c1)C1CCNC1` (centres undefined) here?
Answer: 0.51 µM

Question: With `COc1ccccc1CCN(C(=O)c1ccc(CN2CC3CCC2C3)cc1)C1CCNC1` (centres undefined) as the compound, how does the IC50 [1] read?
Answer: 0.095 µM

Question: For `CC(C)Oc1ccc(C(=O)N(Cc2ccccc2Cl)C2CCNC2)cc1` (centres undefined), which IC50 [1] is on record?
Answer: > 5 µM

Question: Which IC50 [1] does the source give for `O=C(c1ccc(CN2CCCCC2)cc1)N(CCc1ccccc1Cl)C1CCOC1` (centres undefined) here?
Answer: > 30 µM

Question: For `Cc1ccccc1C1CCCN(Cc2ccc(C(=O)N(CCc3ccccc3Cl)C3CCNC3)cc2)C1` (centres undefined), which IC50 [1] is on record?
Answer: 0.008 µM

Question: With `CC(C)Oc1ccc(C(=O)N(CCc2ccccc2Cl)C2CCN(C)C2)cc1` (centres undefined) as the compound, how does the IC50 [1] read?
Answer: > 30 µM

Question: With `CC(C)Oc1ccc(C(=O)N(CCc2ccccc2Cl)C2CCNC2)cc1` (centres undefined) as the compound, how does the IC50 [1] read?
Answer: 1.4 µM

Question: With `CCN(CC)Cc1ccc(C(=O)N(CCc2ccccc2OC)C2CCNC2)cc1` (centres undefined) as the compound, how does the IC50 [1] read?
Answer: 0.54 µM

Question: With `COc1ccccc1CCN(C(=O)c1ccc(CN2CCCCC2)cc1)C1CCNC1` (centres undefined) as the compound, how does the IC50 [1] read?
Answer: 0.25 µM

Question: With `COc1ccccc1CCN(C(=O)c1ccc(OCc2ccccc2)cc1)C1CCNC1` (centres undefined) as the compound, how does the IC50 [1] read?
Answer: 0.31 µM

Question: Which IC50 [1] does the source give for `CCN(CC)Cc1ccc(C(=O)N(CCc2ccccc2Cl)C2CCNC2)cc1` (centres undefined) here?
Answer: 0.84 µM

Question: Which IC50 [1] does the source give for `COc1ccccc1CCN(C(=O)c1ccc(CN[C@H]2CCCC[C@@H]2O)cc1)C1CCNC1` (some centres undefined) here?
Answer: 0.1 µM

Question: Which IC50 [1] does the source give for `CC(C)Oc1ccc(C(=O)N(CCc2ccccc2F)C2CCNC2)cc1` (centres undefined) here?
Answer: 9 µM

Question: With `COc1ccccc1CCN(C(=O)c1ccc(CN2CCCC(C(N)=O)C2)cc1)C1CCNC1` (centres undefined) as the compound, how does the IC50 [1] read?
Answer: 0.16 µM
